tolC growth inh = growth inhibitors of E. coli tolC mutant, primary screen, strain BW25113 ΔtolC::kan, 384-well; OD615; growth inhibition, % at 10 µM (by protocol); 2.2% of 65,000 active;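 active = growth inhibition at or above a cutoff equal to the mean over every tested compound plus 3 SD, cut at about 60% in these data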;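 note: growth measured after 20 h incubation at 37 °C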
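Doses: one dose of 10 µM final / Material: E. coli BW25113 ΔtolC::kan, tolC deletion mutant strain / Buffer or medium: LB with kanamycin 50 µg/mL / Evaluation: percent growth inhibition / Detection: optical density read at 615 nm / Incubation: 37 °C, 20 h exposure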
E coli WT exp = growth inhibitors of wild-type E. coli, primary screen, strain BW25113, expanded library, OD600; growth inhibition, % at 100 µM; 0.15% of 98,000 active; OD600 absorbance;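 active = growth inhibition above about 50% at one test dose, limit read from the data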;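 note: growth measured after 20 h incubation at 37 °C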
PTK2B oligo ant = antagonists of Pyk2 self-association, primary screen, Q293 cells, FERM NanoBiT luminescence, HTS | 0.83% of 99,000 active | Protein-tyrosine kinase 2-beta (Homo sapiens), Q14289 | AID 1347419, 2020 | z-score (the deposit names both 25 µM and 10 µM) | active compounds read low;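 active = Z-score of -3 or lower, scaled per plate to the spread of control and sample wells; inactive = z-score above -3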;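 note: negative z-score means lost luminescence so less FERM oligomerization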
Cav32 inh = Cav3.2 calcium influx blockers – cell-based, Fluo-4 calcium fluorescence, FDSS, MLSMR library, primary screen; Voltage-dependent T-type calcium channel subunit alpha-1H (Homo sapiens), O95180; Cav3.2-expressing cells; active compounds read low; B-score at 10 µM; 4% of 100,000 active;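 active = single-dose well whose peak fluorescence ratio is a statistical outlier from its plate by either plate-standardised score or position-corrected B-score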
PostGolgi ctrl = growth inhibition of yeast control strain, primary screen, counter-screen for post-Golgi transport modulator project; efflux-deficient yeast background strain, growth absorbance A615, 16 h; inhibition, % at 10 µM; 5% of 98,000 active; AID 738, 2007
PostGolgi yeast = phenotypic screen on post-Golgi transport, primary screen | post-Golgi transport phenotypic cell assay | inhibition, % at 10 µM | 0.9% of 98,000 active | AID 739, 2007;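 note: yeast cells grown in 1536-well plates; yeast grown about 18 h at 30C before absorbance read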
Each line names hits and unclear results; the compound was inactive in the other large screens. An excerpt weighted towards active compounds, which were near 8.7% of everything screened. Cut-off read from the data, not from the text of the source, unless noted: active = inhibition above about 30%; inactive = the rest.

CC12CCC(C(=O)Nc3cccc4ccccc34)(C1Br)C2(C)C (stereo not drawn)	PostGolgi ctrl 40 (no result: tolC growth inh)
C(=N\n1cnnc1)/c1ccc(OCc2ccccc2)cc1	none
O=C(NC(c1ccc(Cl)cc1)c1c(O)ccc2ccccc12)c1ccccc1 (stereo not drawn)	none (no result: tolC growth inh, E coli WT exp, Cav32 inh, PostGolgi ctrl, PostGolgi yeast)
O=C(N/N=C/c1ccccc1Br)c1ccc(CSc2cccc3cccnc23)cc1	Cav32 inh -5.2 (no result: tolC growth inh)
Cn1c(=O)c2c(SCc3ccccn3)nc(CC(C)(C)C)nc2n(C)c1=O	Cav32 inh -5.88, PostGolgi ctrl 34.1 (no result: tolC growth inh, PTK2B oligo ant)
CCN1CC(CCN2CCOCC2)C(c2ccccc2)(c2ccccc2)C1=O (stereo not drawn)	none (no result: tolC growth inh, E coli WT exp, PTK2B oligo ant, PostGolgi ctrl, PostGolgi yeast)
CC(=O)c1ccc(OC(C)C)c(CN2CCCCC2)c1	none
N#Cc1c(-c2ccccc2)nc2n(-c3ccccc3)nc(C(=O)Nc3ccccc3)n2c1=O	none (no result: tolC growth inh)
COc1ccc(S(=O)(=O)C(C#N)c2nc3ccccc3nc2N2CCCC(C)C2)cc1 (stereo not drawn)	tolC growth inh 68.1, Cav32 inh -4.65
CCN1CCc2c(C#N)c(N3CCCCC3)nc(NCc3ccccc3)c2C1	none
O=C(CSc1ncnc2c1oc1ccccc12)NC1CCCCC1	none (no result: PTK2B oligo ant)
Cc1ccc(C(C)C)c(OCC(=O)Nn2c(C)nc3ccccc3c2=O)c1	Cav32 inh -5 (no result: tolC growth inh)
Cc1ccc(C(c2nnnn2C(C)(C)C)N(Cc2ccco2)Cc2cccs2)cc1 (stereo not drawn)	Cav32 inh -5.1
CC(NCc1ccc2c(c1)OCO2)C(=O)NC1CCCc2ccccc21 (stereo not drawn)	none (no result: tolC growth inh)
CCOC(=O)c1c(NC(=O)CN2CCCCC2)sc2c1CCN(C(=O)OCC)C2	tolC growth inh 96
Cc1ccc(N(C)C(=O)N2CCN(S(=O)(=O)c3ccc(C)cc3)CC2)cc1	none (no result: PTK2B oligo ant)
O=C(/C=C/c1ccccc1)N/C(=C/c1ccccc1)C(=O)N1CCCCC1	Cav32 inh -5.6 (no result: tolC growth inh)
Cc1ccccc1Cn1cc(/C=N/n2cnnc2)c2ccccc21	none
Cn1nnnc1SCc1nnc(-c2ccccc2Br)o1	none (no result: tolC growth inh)
CC(C)NC(=O)CSc1nnc(-c2ccc(S(=O)(=O)N3CCCC3)cc2)n1CC1CCCO1 (stereo not drawn)	none
CCSc1nc2ccccc2n1CCOc1ccccc1	Cav32 inh -3.8 (no result: tolC growth inh, E coli WT exp, PostGolgi ctrl, PostGolgi yeast)
COc1cccc(C2C(C(=O)c3ccco3)=C(O)C(=O)N2CCCN2CCOCC2)c1OC (stereo not drawn)	none (no result: E coli WT exp, PTK2B oligo ant, Cav32 inh, PostGolgi ctrl, PostGolgi yeast)
COc1ncccc1-c1nnn(-c2ccc(C)cc2)n1	none (no result: tolC growth inh, E coli WT exp, PTK2B oligo ant, PostGolgi ctrl, PostGolgi yeast)
CCN(CC)S(=O)(=O)c1cccc(C(=O)Nc2cc(C)cc(C)c2)c1	Cav32 inh -3.43 (no result: tolC growth inh)
O=C(CN1CCC(C(=O)c2ccc(F)cc2)CC1)Nc1ccccc1	none
C=CCn1c(SCC(=O)c2ccc(OC)cc2)nnc1C(C)NC(=O)c1cccs1 (stereo not drawn)	none
COc1ccc(Nc2ncc(C(=O)N3CCC(C(N)=O)CC3)c3ccccc23)cc1	none (no result: tolC growth inh)
CC(C)COc1ccc(Cc2cnc(N)nc2N)cc1	E coli WT exp 66 (no result: tolC growth inh)
O=C(Nc1nc(COc2ccccc2)cs1)C12CC3CC(CC(C3)C1)C2	PostGolgi ctrl 37 (no result: tolC growth inh)
Cc1ccc(-c2cc(-c3ccccc3)c3c(N)c(S(C)(=O)=O)sc3n2)cc1	PostGolgi ctrl 31 (no result: tolC growth inh)
Cc1cc2cc(CNC(=O)Cc3cccs3)ccc2n1C	Cav32 inh -4.2 (no result: E coli WT exp, PTK2B oligo ant, PostGolgi ctrl, PostGolgi yeast)
COc1c(/C=N/Nc2nc(N3CCCCC3)nc(N3CCCCC3)n2)cccc1[N+](=O)[O-]	none (no result: tolC growth inh)
CN(C)c1nccc(N(Cc2ccccc2)Cc2ccccc2)c1C#N	Cav32 inh -5.7, PostGolgi ctrl 30 (no result: tolC growth inh)
Clc1ccc(/C=N/NC(=Nc2ccccc2)c2ccccn2)c(Cl)c1	PostGolgi ctrl 36.6 (no result: tolC growth inh, Cav32 inh)
COc1ccc(N(C(=O)c2ccco2)S(=O)(=O)c2cc(OC)ccc2OC)cc1	none
O=C1c2ccccc2C(=O)N1CCc1nc(-c2cccnc2)no1	none
C=CCn1c(C)cc(C(=O)CSc2nc3ccccc3c(=O)[nH]2)c1C	PostGolgi ctrl 89
O=C(CSC1=NCCS1)Nc1ccc(S(=O)(=O)N2CCCCCC2)cc1	Cav32 inh -4.44
CCCCCCCCOC(=O)c1ccc(N)cc1	PTK2B oligo ant -3.3 (no result: tolC growth inh, E coli WT exp, PostGolgi ctrl, PostGolgi yeast)
CCN1C(=O)[C@@H]2[C@H](C1=O)[C@@H]1C[C@H]3C(=O)N(CC)C(=O)[C@H]3[C@@H]3C1=C(C(=O)N1C(=O)OC(=NCC4CC4)[C@]31C)[C@@H]2C	none (no result: tolC growth inh, E coli WT exp, PTK2B oligo ant, PostGolgi ctrl, PostGolgi yeast)
CC1CCc2cc(F)ccc2N1C(=O)c1cc2nc(-c3ccco3)cc(C(F)(F)F)n2n1 (stereo not drawn)	tolC growth inh 63
CC(C)=CC(=O)OCC(=O)Nc1ccc(Cl)cn1	none (no result: tolC growth inh)
Cn1c(SC/C=C/c2ccccc2)nnc1-c1ccco1	PostGolgi ctrl 30
COc1ccc(-c2cc3nc4n(c(=O)c3s2)CCOC4)cc1	none (no result: E coli WT exp, PTK2B oligo ant, Cav32 inh, PostGolgi ctrl, PostGolgi yeast)
CCOC(=O)c1oc2ccccc2c1CSc1nnnn1-c1ccc(C)cc1	Cav32 inh -3.9
CC(C)NS(=O)(=O)c1ccc(NC(=O)C2CC3C=CC2C3)cc1 (stereo not drawn)	none (no result: tolC growth inh)
Cn1nc(-c2ccccc2)c2nc3ccccc3nc21	none
Cc1ccccc1CS(=O)(=O)c1nnc([C@H](Cc2ccccc2)NC(=O)OC(C)(C)C)o1	PostGolgi ctrl 51, PostGolgi yeast 37 (no result: tolC growth inh)
CC(Nc1nc(N2CCCCC2)nc2ccccc12)c1ccccc1 (stereo not drawn)	Cav32 inh -7 (no result: tolC growth inh)
CCOc1ccccc1Nc1nc(N)nc(CN(C)C2CCCCC2)n1	none
Cc1ccc(C)n1CCN1CCN(CC(=O)Nc2ccc(S(N)(=O)=O)cc2)CC1	PostGolgi ctrl 37
Cc1cccc(C)c1NC(=O)C(NC=O)c1ccc(N(C)C)cc1 (stereo not drawn)	none
Fc1cc(F)c(F)c(SCCc2ccncc2)c1F	none
CCC(=O)Nc1nonc1-c1nc2ccccc2n1CCC(C)C	PostGolgi ctrl 36
O=S(=O)(/N=C(/Nc1cccc2ccccc12)c1ccccc1)c1cccs1	Cav32 inh -4.6 (no result: tolC growth inh)
Cc1ccc(C(C)C)c(OC(=O)/C=C/c2ccccc2)c1	none (no result: tolC growth inh)
Cc1cc(C)n(S(=O)(=O)c2ccc(Cl)c(Cl)c2Cl)n1	none

Bioassay records from PubChem BioAssay.
